# Measured values taken from the RNAGym collection of RNA variant scans (doi:10.1126/science.aae0568).
# Fewer inactive variants are shown than the library holds.
# B1: tRNA (parent)
# chain: GUUCCGUUGGCGUAAUGGUAACGCGUCUCCCUCCUAAGGAGAAGACUGCGGGUUCGAGUCCCGUACGGAACG
# Variants of: B1
# Test: yeast fitness relative to wild type (ratio to wild type); higher = fitter; tRNA-Arg(CCU), competitive growth, 37 C, YPD
# How it was run: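 Changes in genotype frequencies gave Darwinian fitness relative to wild type. Frequencies were read by 100-nucleotide paired-end sequencing of gene amplicons before and after pooled Saccharomyces cerevisiae strains, carrying tRNA-Arg(CCU) gene variants at the native locus, were competed in YPD at 37°C for 24 hours in six replicates. A genotype was kept only with ≥ 100 starting reads, and estimates < 0.5 were set to 0.5.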
row,Variant,yeast fitness
1,G6A U13A G58C C60U C66G,≤ 0.5
2,G6A U13A U16A C24G C33G C62G,≤ 0.5
3,G6A U13C C22G C55G,≤ 0.5
4,G6A U13C C27G A37U C60A,≤ 0.5
5,G6A U13C C31U U32C G67C,≤ 0.5
6,G6A U13C G23A A65C,≤ 0.5
7,G6A U13G A36U C46G C62A,≤ 0.5
8,G6A U13G A40U,0.502
9,G6A U13G C62G,≤ 0.5
10,G6A U13G G48A G50A U54A,≤ 0.5
11,G6A U13G U28G,0.511
12,G6A U13G U35C A57C,≤ 0.5
13,G6A U16A,0.769
14,G6A U16A A43C G67C,≤ 0.5
15,G6A U16C,0.974
16,G6A U16C C22U A37U C49A C62U,≤ 0.5
17,G6A U16C C34G G51A,≤ 0.5
18,G6A U16G A21G,0.544
19,G6A U16G A37C A57C C60A,≤ 0.5
20,G6A U19A A20G G23A,≤ 0.5
21,G6A U19C C24U,0.744
22,G6A U19G,0.828
23,G6A U19G A43U A65G G68A,≤ 0.5
24,G6A U19G U53C,≤ 0.5

row,Variant,yeast fitness
1,G6A U26A A37C A57U,≤ 0.5
2,G6A U26A A57C G67A A69U,≤ 0.5
3,G6A U26A G48C,0.557
4,G6A U26C,0.842
5,G6A U26C A69U,0.664
6,G6A U28A,0.821
7,G6A U28A C31G U35A U47A U54A,≤ 0.5
8,G6A U28A G68A,0.533
9,G6A U28C,0.898
10,G6A U28G,0.886
11,G6A U32A A45U A69C,0.565
12,G6A U32C,0.839
13,G6A U32C A37G C55A A65U G68C,≤ 0.5
14,G6A U32C C46G,0.694
15,G6A U32C G44A C46A G52A C66U,0.567
16,G6A U32G U35G,≤ 0.5
17,G6A U35A,0.775
18,G6A U35C G44A G48C C55G A69U,≤ 0.5
19,G6A U35G C55A,0.643
20,G6A U47A,0.692
21,G6A U47A U64A,≤ 0.5
22,G6A U47C,0.878
23,G6A U47C A57C,≤ 0.5
24,G6A U47G U54C,≤ 0.5

row,Variant,yeast fitness
1,G6A U53A,0.663
2,G6A U53A G67U G68A,≤ 0.5
3,G6A U53C,0.82
4,G6A U54G G58A,≤ 0.5
5,G6A U59A,0.715
6,G6A U59C,0.893
7,G6A U59C C62U,0.543
8,G6A U59G,0.912
9,G6A U64C,0.874
10,G6C A14C,0.596
11,G6C A14C A21C A42G A70G,≤ 0.5
12,G6C A14C C24U C27G C29A A70G,≤ 0.5
13,G6C A14C C27U,0.539
14,G6C A14C C29U C34G C46U A57G C66A G68C,≤ 0.5
15,G6C A14C G44C C62G,≤ 0.5
16,G6C A14C U54C A65U,0.637
17,G6C A14G,1
18,G6C A14G A20C C66U,≤ 0.5
19,G6C A14G A20C G52A U64A G67A,≤ 0.5
20,G6C A14G A20C U54A A57C,≤ 0.5
21,G6C A14G A20C U64A G67A,0.562
22,G6C A14G C27A A42C G52A G56A G63C,≤ 0.5
23,G6C A14G C46G C62U C66U,≤ 0.5
24,G6C A14G C49G G50A G58A,≤ 0.5

row,Variant,yeast fitness
1,G6C A14G G39C,≤ 0.5
2,G6C A14G U16C A42U G52U,≤ 0.5
3,G6C A14G U28A C46G U54C G68U,≤ 0.5
4,G6C A14G U35G G51A,≤ 0.5
5,G6C A14U,0.607
6,G6C A14U A36G A40G C46A C62U,≤ 0.5
7,G6C A14U A36G A42G G52A G58A,≤ 0.5
8,G6C A14U G18C C49U,≤ 0.5
9,G6C A15C,0.689
10,G6C A15C A21C C34U A37U A57U,≤ 0.5
11,G6C A15C A21C C34U A37U A69U,≤ 0.5
12,G6C A15C A21C C34U A37U C55A U59C C61A C62U,0.537
13,G6C A15C A21C C34U A37U G56C U59G,≤ 0.5
14,G6C A15C C31U,≤ 0.5
15,G6C A15G A21G G25A A40C C61A A65U,≤ 0.5
16,G6C A15G C22A C29G A37C,≤ 0.5
17,G6C A15G C24U C60A,0.554
18,G6C A15G G51A,≤ 0.5
19,G6C A15G U54G C55U,≤ 0.5
20,G6C A15U A42G A65G,≤ 0.5
21,G6C A15U G23A C29U A43G,≤ 0.5
22,G6C A15U G23C C31G G41C G48C,0.574
23,G6C A15U G23C C31G G41C G48C G67C,≤ 0.5
24,G6C A15U U26A A57C,0.707

row,Variant,yeast fitness
1,G6C A20C A40G A42U G58A G63A G67A,0.519
2,G6C A20C C66G A70U,0.577
3,G6C A20G A42U,0.63
4,G6C A20G A45U,0.507
5,G6C A20G C61G,≤ 0.5
6,G6C A20U,0.812
7,G6C A20U A36C A40G A43U A57C,≤ 0.5
8,G6C A20U C22U C24U,≤ 0.5
9,G6C A20U C30G A65G A70U,0.53
10,G6C A20U C30G C61A,≤ 0.5
11,G6C A21C C22G,≤ 0.5
12,G6C A21G,0.857
13,G6C A21G G48A,0.977
14,G6C A21G G48A A57C G67A,≤ 0.5
15,G6C A21U U26C,≤ 0.5
16,G6C A36C,0.53
17,G6C A36G,0.875
18,G6C A36U,0.653
19,G6C A36U A43G G48A C49U U53C,≤ 0.5
20,G6C A37C G51A U53C,≤ 0.5
21,G6C A37C G58C U59C,≤ 0.5
22,G6C A37G,0.728
23,G6C A37G G44C A57U G68C,≤ 0.5
24,G6C A37G G68C,0.536

row,Variant,yeast fitness
1,G6C A37U,0.677
2,G6C A37U A43U,0.525
3,G6C A37U C49U G56A A69U,≤ 0.5
4,G6C A37U U53C A69U,≤ 0.5
5,G6C A40G C61A,≤ 0.5
6,G6C A40U,0.803
7,G6C A40U G56A,≤ 0.5
8,G6C A42C A65G C66G,0.532
9,G6C A42C C62G,≤ 0.5
10,G6C A42G,0.815
11,G6C A42G C46A,0.695
12,G6C A42G U53C C62U,≤ 0.5
13,G6C A42U G67A,≤ 0.5
14,G6C A43G,0.851
15,G6C A43G C49U C60A C62A,0.691
16,G6C A43U C61G C62A,0.618
17,G6C A43U G50A A70U,≤ 0.5
18,G6C A45C C46G C55U,≤ 0.5
19,G6C A45C C55U A69C,≤ 0.5
20,G6C A45C G48A G51C,≤ 0.5
21,G6C A45C G50A,0.629
22,G6C A45C G58A,0.587
23,G6C A45C U47C G68C,≤ 0.5
24,G6C A45U,0.823

row,Variant,yeast fitness
1,G6C A45U C60A C61A G63A,≤ 0.5
2,G6C A45U G50A,0.658
3,G6C A57G,0.968
4,G6C A57U C62U,≤ 0.5
5,G6C A65G,0.94
6,G6C A70C,0.938
7,G6C A70G,0.948
8,G6C C11A,0.659
9,G6C C11A C22A C29G,≤ 0.5
10,G6C C11A C22U U47C C66A,≤ 0.5
11,G6C C11A C34G,≤ 0.5
12,G6C C11A C34G A65G,≤ 0.5
13,G6C C11A C34G C66A,≤ 0.5
14,G6C C11A G48C,0.627
15,G6C C11G A14U A20G C22U G44A C55A,≤ 0.5
16,G6C C11G A14U C22U G44A C55A,≤ 0.5
17,G6C C11G A15C G25C C27G C30G G38C,0.61
18,G6C C11G A15C G25C C27G C30G G38C A40G,≤ 0.5
19,G6C C11G A15C G25C C27G C30G G38C A70C,≤ 0.5
20,G6C C11G A15C G25C C27G C30G G38C C61G U64G,≤ 0.5
21,G6C C11G A15G C66A,≤ 0.5
22,G6C C11G A15U C31G C61G A69G,0.657
23,G6C C11G A20G G48C A57G U59A C60A,≤ 0.5
